Results on 4 compounds are retold here after ChEMBL document CHEMBL1157796, “Coumarins from Galipea panamensis and Their Activity against Leishmania panamensis” (J Nat Prod, 2010).

A short description of data set [1]: Selectivity index, ratio of CC50 for human U937 cells to EC50 for Leishmania panamensis M/HOM//87/UA140. The format is toxicity, cell-based, U-937. Conditions: read-out: Selectivity Index.
Data set [2] is described as follows: Cytotoxicity against human U937 cells. The format is cell-based, U-937.
For another data set, the system named is Leishmania panamensis. In words: Antimicrobial activity against Leishmania panamensis M/HOM//87/UA140 transfected with p6.5-egfp after 72 hrs by MTT assay. The format is functional, organism-based. Conditions: M/HOM//87/UA140, 72 h. An outline of the steps: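 Axenic amastigotes of L. panamensis M/HOM//87/UA140 epirGFP strain (1 × 10^6 parasites/mL) incubated at 32 °C in Schneider's Drosophila medium pH 5.2 with 20% heat-inactivated FCS. Six concentrations, 3.1-100 µg/mL, from DMSO solutions, 72 h. MTT then added for 4 h, stopped with 2-propanol/SDS, OD 570 nm. DMSO-treated and untreated parasites as controls, amphotericin B as reference. Two independent experiments in triplicate, EC50 by Probit analysis.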

Converted amounts (≈) assume the structure as drawn.

In general, CC50 refers to the concentration at which the toxic effect on the cells reaches its halfway point. Read a high CC50 as lower toxicity to the cells. One may read the EC50 as the concentration needed to bring the measured effect to its halfway point.

As for `C=C(C)[C@H]1O[C@@H]1c1c(OC[C@H]2OC2(C)C)ccc2ccc(=O)oc12` (relative stereo), the selectivity ratio in data set [1] came to 1. Also, the CC50 in data set [2] worked out at 9.7 µg/mL (≈ 29.5 µM). The EC50 in the data set with Leishmania panamensis worked out at 10 µg/mL (≈ 30.5 µM).
As to `COc1ccc2ccc(=O)oc2c1-c1cocc1C`, in data set [1], the selectivity ratio is 3. The compound also gave a CC50 in data set [2] of 33 µg/mL (≈ 129 µM). For the same compound, the concentration giving a half-maximal response (EC50) with Leishmania panamensis was determined as 10 µg/mL (≈ 39 µM).
For the compound `C=C(C)[C@H]1O[C@@H]1c1c(OC)ccc2ccc(=O)oc12` [PHEBALOSIN], in data set [1], the selectivity ratio worked out at 1.5. The CC50 in data set [2] was 20.7 µg/mL (≈ 80.1 µM).
In the case of `COc1ccc2ccc(=O)oc2c1C(C=O)=C(C)C` [MURRALONGIN], in data set [2], the CC50 is 121 µg/mL (≈ 470 µM). This compound also yielded an EC50 with Leishmania panamensis above 100 µg/mL.
